Drawing on PubChem BioAssay AID624467 (The Scripps Research Institute Molecular Screening Center, 2012), this text covers activation for 89 compounds.

Among all 360,000 compounds or so, about 3,600 (1%) were called active. Shown is part of a subset that was picked to be rich in actives. Values without a mark were called inactive.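 Rule for the calls: active = activation above the mean activation of all test compounds in the run plus 3 SD (cut at about 38% in these data); inactive = the rest.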

Trace amine-associated receptor 1 (Homo sapiens), sequence (Q96RJ0 whole entry, looked up): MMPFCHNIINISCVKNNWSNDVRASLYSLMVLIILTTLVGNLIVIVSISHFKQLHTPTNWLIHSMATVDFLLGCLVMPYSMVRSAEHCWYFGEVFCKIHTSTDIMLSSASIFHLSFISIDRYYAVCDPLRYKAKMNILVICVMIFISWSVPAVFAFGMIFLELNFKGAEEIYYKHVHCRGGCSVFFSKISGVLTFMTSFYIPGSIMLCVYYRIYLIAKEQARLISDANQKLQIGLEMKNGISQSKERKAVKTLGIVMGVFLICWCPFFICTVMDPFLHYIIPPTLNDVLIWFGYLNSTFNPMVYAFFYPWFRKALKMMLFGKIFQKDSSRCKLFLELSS

The target in this assay is Trace amine-associated receptor 1 (Homo sapiens) (UniProt Q96RJ0). Briefly: activators of TAAR1 calcium mobilization – Fluo-8 calcium fluorescence, CHO RD-HGA16 cells, primary screen (AID 624467). The settings on record: CHO RD-HGA16 TAAR1, Fluo-8 calcium fluorescence; at 3 µM; stronger effect = higher value; vehicle wells 0%, saturating PEA agonist 100%. An outline of the steps:
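System: CHO-derived RD-HGA16 cells with stable Gα16 and human TAAR1. Times: 17-24 h plating, Fluo-8 75 min 37 °C, 30 min RT. Measured by: calcium-sensitive Fluo-8 signal, excitation 470-495, emission 515-575 nm. Read-out basis: % activation relative to PEA EC100 response. Control set: DMSO and PEA EC100. Repeats: no replicates (n 1).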
With `O=C1CCCC(O)=C1C=NCCc1ccccc1`, the activation is 60.6% (active).

Consider `Cc1ccc(Sc2cc(N3CCOCC3)nc(-c3ccccc3)n2)cc1`, for which the activation is 48.2% (active).

For `Cc1ccc(NC(=O)Cn2sc3ccccc3c2=O)cc1`, the activation is 37.5% (active).

Regarding `O=C(CN1CCSCC1)N/N=C/c1ccc(Cl)cc1`, the activation was 12.7%.

With `CC(=O)c1ccc(N2CCN(C(=O)c3ccc(Cl)c(S(=O)(=O)NC4CC4)c3)CC2)c(F)c1`, the activation was 5.24%.

For `O=C(CSc1nc(-c2ccco2)cc(C(F)(F)F)n1)NCc1cccs1`, the activation is 75.6% (active).

Take `CCc1ccc(/C=N/NC(=O)c2nnn(-c3nonc3N)c2CN2CCc3ccccc32)cc1`: the activation was 4.17%.

Regarding `CC(=O)c1c(N2CCN(c3ccc(F)cc3)CC2)nc(=S)n(-c2ccccc2)c1C`, the activation is -0.41%.

Consider `N/C(=N\c1nc2ccccc2o1)NC(=O)C(Cc1ccccc1)N1C(=O)c2ccccc2C1=O` (centres undefined), for which the activation was -1.96%.

Take `O=S(=O)(c1ccc(Br)c2ccccc12)N1CCOCC1`: the activation was 3.96%.

Take `c1ccc2c(CCN3CCNC[C@H]3Cc3cccc4ccccc34)cccc2c1`: the activation is 33.5%.

Regarding `COc1ccc(C2=CN(Cc3ccccc3)C(c3ccc(OC)cc3)CC2=O)cc1` (centres undefined), the activation is -1.8%.

In the case of `COc1ccc(SSc2ccc(OC)cc2C(=O)O)c(C(=O)O)c1`, the activation was 3.23%.

In the case of `C=CCOc1ccccc1/C=N/NC(=O)Cc1ccccc1`, the activation was 3.06%.

With `NC(c1csc(NC(=O)Nc2cccc(C(F)(F)F)c2)n1)C1CCCCC1` (centres undefined), the activation was 39% (active).

Consider `CCOC(=O)CC1(NC(=O)c2cc(COc3cncc(Cl)c3)on2)CCCCC1`, for which the activation was 4.12%.

Regarding `Cc1ccc(NC(=O)CN2C(=O)NC(C)(c3ccc(Cl)cc3)C2=O)c(Br)c1` (centres undefined), the activation is 42.4% (active).

For `CCCN1C(=O)c2[nH]nc(-c3ccccc3)c2C1c1ccccc1` (centres undefined), the activation is 2.41%.

Take `Cc1ccc(NC(=O)N2c3ccccc3SC2c2ccco2)c(C)c1` (centres undefined): the activation is 1.34%.

With `CCn1cc(CN2CCCC(CNS(=O)(=O)Cc3ccccc3)C2)cn1` (centres undefined), the activation was 0.93%.

In the case of `CCOC(=O)c1csc(NC(=O)Nc2cccc(OC)c2)n1`, the activation was 14.4%.

With `COC(=O)[C@]12C[C@H](CC(=O)NCc3ccc(C)o3)C(=O)N(CCC3=CCCCC3)C1=C[C@H](C(C)(C)C)O[C@@H]2C`, the activation was -2.27%.

With `CC(NC(=O)C(=O)NN=C1CCC(C(C)(C)C)CC1)c1ccccc1` (centres undefined), the activation was -1.32%.

Turning to `CC(C)[C@H](NC(=O)N1CCn2c1nc1ccccc12)C(=O)NCc1ccc2c(c1)OCO2`, the activation is 3.58%.

Take `COC(=O)C1=C(C)N(Cc2ccc(C(F)(F)F)cc2)C(=NCc2ccc(C(F)(F)F)cc2)NC1c1cccc(Cl)c1` (centres undefined): the activation is 16.8%.

For `CCCCn1c(-c2cccc(C)c2)nc2cc3[nH]c(=O)c(C(C)C)nc3cc21`, the activation was 14.7%.

In the case of `Cc1c(C(=O)NCc2ccccc2)cnn1-c1ccccc1`, the activation is 2.79%.

In the case of `COc1ccc(CCNC(=O)C(=O)NCC2OCCN2S(=O)(=O)c2cccs2)cc1OC` (centres undefined), the activation is 1.17%.

Take `NC(=O)c1ncn([C@@H]2O[C@H](C(=O)O)[C@@H](O)[C@H]2O)n1`: the activation is 1.97%.

As to `COc1ccccc1N(CC(=O)NC1CCCC1)C(=O)C1(C)CC(=O)N=C2C=CC(C)=CN21` (centres undefined), the activation was 2.01%.

As to `COc1cccc(-c2nc3nc(C)cc(C)n3c2NC2CCCCC2)c1`, the activation is 1.46%.

Consider `CCN(CC)Cc1nc2sc(C)c(C)c2c(=O)[nH]1`, for which the activation was 7.06%.

In the case of `Cc1nn(C)cc1N1C(=O)c2cccc3c(N)ccc(c23)C1=O`, the activation is 83.9% (active).

As for `COc1cc(OC)c(N2CC(C(=O)Nc3cc(Cl)ccc3N3CCOCC3)CC2=O)cc1Cl` (centres undefined), the activation is 9.38%.

Take `O=C(NCc1ccccc1)[C@H]1CCCN1C(=O)[C@@H]1CCCN1C(=O)c1ccc(Cl)cc1Cl`: the activation was 0.11%.

Consider `COc1ccc(C2(C)NC(=O)N(CC(=O)c3ccc4c(c3)OCO4)C2=O)cc1` (centres undefined), for which the activation was 25.5%.

Turning to `CC(=O)Nc1ccc(SC[C@H](Cc2ccccc2)N2CC[C@@H](C)CCC2=O)cc1`, the activation is 9.24%.

On to `O=S(=O)(NCCc1ccccc1)c1ccccc1`, for which the activation was 15.9%.

`CCCCCCCCN1C(=O)[C@@H](CC(=O)NCc2ccc(C)o2)C[C@@]2(C(=O)OC)C1=C[C@H](C(C)(C)C)O[C@@H]2C`: the activation was -1.18%.

As to `CC1CCCCC1NC(=O)CSc1nnc(N)s1` (centres undefined), the activation is 9.77%.

Consider `S=C(Nc1cccc(Br)c1)N1CCn2cccc2C1c1cccnc1` (centres undefined), for which the activation is 11.1%.

For the compound `COc1cc(NC(=O)c2ccc(-c3csc(C)n3)cc2)c(OC)cc1Cl`, the activation is 3.15%.

For the compound `CC(C)Oc1ccc(/C=N/NC(=O)c2nnn(-c3nonc3N)c2CN(C)C2CCCCC2)cc1`, the activation was 19.2%.

Regarding `CS(=O)(=O)N(CC(=O)N1CCc2ccccc2C1)c1ccc(Br)cc1`, the activation was 2.37%.

In the case of `O=C1C2(c3ccccc3)CN(CCCO)CC1(c1ccccc1)CN(CCCO)C2`, the activation is 2.41%.

Consider `CCCOCC(O)CC(CC)C(=O)NNC(=S)Nc1ccccc1` (centres undefined), for which the activation is 6.99%.

With `Nc1c(C(=O)c2cccs2)sc2nsc(SCCN3CCCCC3)c12`, the activation is 95.1% (active).

As to `NC(=O)C1=C[C@@H](c2csc3ccccc23)C[C@@H](OCc2ccc(CO)cc2)O1`, the activation is 22.2%.

Regarding `CCCn1c(O)c(CN2CCCC(C)C2)c(C)c(C#N)c1=O` (centres undefined), the activation is 96.4% (active).

`CCCOc1ccc(N2C(=O)CC(N(CCc3ccc(S(N)(=O)=O)cc3)C(C)=O)C2=O)cc1` (centres undefined): the activation was 1.5%.

Consider `Nc1cc(=O)n(Cc2ccccc2)c(=O)n1Cc1ccccc1`, for which the activation was 1.88%.

Turning to `Cc1ccc(O)c(/C=N/NC(=O)COc2ccc3c(C)cc(=O)oc3c2)c1`, the activation is 6.72%.

As for `NS(=O)(=O)c1ccc(NC(=S)NC(=O)c2cccnc2)cc1`, the activation is 0.75%.

Consider `COc1ccc(C(CNC(=O)c2cccc(S(=O)(=O)Nc3ccc(Br)cc3)c2)N(C)C)cc1` (centres undefined), for which the activation was 40.2% (active).

On to `COC(=O)C1=C(C)N(Cc2cccc(C(F)(F)F)c2)C(=NCc2ccccc2)NC1c1ccc(Cl)cc1` (centres undefined), for which the activation is 19.1%.

Consider `CCCCc1c(-c2ccc(Br)cc2)ncn1CCc1ccccc1OC`, for which the activation is 48% (active).

For the compound `Cc1noc(C)c1NC(=O)Nc1ccc2c(c1)C(=O)N([C@H](C)CO)C[C@H](C)[C@H](CN(C)Cc1ccncc1)OCCCC[C@@H](C)O2`, the activation is 2.28%.

As for `CC1CCN(C(=O)CCc2nnc3ccc(NCc4ccco4)nn23)CC1`, the activation is 6.46%.

On to `O=C(CCC(=O)n1ncc2ccccc21)NCc1ccccc1Cl`, for which the activation is 0.3%.

As to `CCC(c1nnnn1Cc1ccco1)N(CCc1ccccc1)Cc1cc2ccc(OC)cc2[nH]c1=O` (centres undefined), the activation is 100% (active).

Turning to `O=C(Nc1ccc(Cl)cc1)N1CCc2[nH]c3ccccc3c2C1`, the activation was 50.1% (active).

For `Cc1cccc(CN2CCC(CNC(=O)Nc3ccc(F)c(Cl)c3)CC2)c1`, the activation is 39.9% (active).

For `O=C(Nc1ccc2ccccc2c1)/C(=C\c1ccc2c(c1)OCO2)NC(=O)c1ccco1`, the activation is -0.26%.

With `CCCCCCc1cc2cc(-c3nnc(-c4cccc(OC)c4)o3)c(=O)oc2cc1O`, the activation was 16.7%.

Take `COC(=O)Cc1nnn2c1[C@H](C)[C@@H](OC)c1cc(Br)ccc1-2`: the activation was 0.26%.

For the compound `O=C(NCCc1ccccc1)C1CC1`, the activation is 20.1%.

`N#Cc1ccc(OCCCN2CCC(C(O)(c3ccccc3)c3ccccc3)CC2)c(F)c1`: the activation was 51% (active).

`CC1CCCCN1C(=S)NCc1ccccc1` (centres undefined): the activation was 5.09%.

As for `COC(=O)[C@]12C[C@H](CC(=O)NCCc3ccccc3OC)C(=O)N(Cc3ccccc3)C1=C[C@H](C(C)C)O[C@@H]2C1CC1`, the activation is 30.4%.

Take `COCCn1c(SC(C)C(=O)NC2CC2)nnc1-c1cccc(C)c1` (centres undefined): the activation was 3.19%.

For the compound `COc1ccc(NC(=O)N(C)C[C@@H]2OCCCC[C@@H](C)Oc3ccc(NC(=O)NC4CCCCC4)cc3C(=O)N([C@H](C)CO)C[C@@H]2C)cc1`, the activation was 0.43%.

In the case of `CC(=O)N1Cc2cc(C(=O)NCc3cccc(F)c3)nc(-c3cccc(C4=CCCC4)c3)c2[C@H]1CCO`, the activation is 1.95%.

As for `CCOC(=O)N1CCN(C(=O)C[C@H]2C[C@@]3(C(=O)OC)C(=C[C@H](C4CCCC4)O[C@@H]3C)N(Cc3ccccc3)C2=O)CC1`, the activation is -1.14%.

In the case of `COc1ccc(CNC(=O)COC(=O)C(CCSC)N2C(=O)c3ccccc3C2=O)cc1` (centres undefined), the activation is 9.85%.

In the case of `CC(=O)N1C[C@@H](CO)[C@@H](N(C)C(=O)C(C)(C)C)C[C@H]1c1ccccc1Br`, the activation was 3.7%.

Regarding `Cc1ccnc(NC(=O)C(C)N2C(=O)c3ccccc3C2=O)c1` (centres undefined), the activation is 2.11%.

Take `CCOC(=O)C1=C(C(=O)OCC)C2N(Cc3ccc(C#N)cc3)c3ccccc3[C@@]23C[C@@H](C(=O)OC)N(S(=O)(=O)c2ccc(F)cc2)C3=N1` (some centres undefined): the activation was -0.08%.

Take `Cc1cc(C)c2cc(C#N)c(N3CCNCC3)nc2c1`: the activation is 69.6% (active).

As to `Cc1sc(NC(=O)C2C3CCC(O3)C2C(=O)O)c(C(=O)OC(C)C)c1-c1ccc(Cl)cc1` (centres undefined), the activation was 38.3% (active).

On to `CN(C)CCCNC(=S)N1CCN(c2nc(-c3ccccc3)cs2)CC1`, for which the activation is 3.41%.

Take `CSc1ccc(NC(=O)N2CC(C)OC(C)C2)cc1` (centres undefined): the activation is 6.32%.

Turning to `O=C(NCC1CCN(Cc2ccccc2Cl)CC1)Nc1cccc(Cl)c1`, the activation was 2.1%.

Take `O=C(N[C@H](Cc1ccccc1)C(=O)N1CCCN(Cc2cccs2)CC1)[C@H]1O[C@@H](n2ccc(=O)[nH]c2=O)[C@H](O)[C@@H]1O`: the activation is 0.87%.

Take `CC(=O)NC1C(Oc2ccc(C)cc2)OC2COC(c3ccco3)OC2C1O` (centres undefined): the activation was 1.22%.

For `COc1cc(OC)cc(C(=O)NC(C(=O)N2CCC2)C(C)C)c1` (centres undefined), the activation was 0.84%.

Regarding `Clc1cccc2c1C1CC2CCN1Cc1ccccc1` (centres undefined), the activation was -1.9%.

Take `CCOC(=O)[C@]12CCCC=C1N(CCC1=CCCCC1)C(=O)[C@H](CC(=O)N1CCOCC1)C2`: the activation is -0.62%.

Take `CCCCC(=O)NNC(=S)NC(=O)C(c1ccccc1)c1ccccc1`: the activation was 137% (active).

Take `COc1ccc(C(N)c2csc(NC(=O)Nc3cccc(C(F)(F)F)c3)n2)cc1` (centres undefined): the activation was 50.9% (active).
